Drawing on ChEMBL document CHEMBL3779787, “Amorfrutin C Induces Apoptosis and Inhibits Proliferation in Colon Cancer Cells through Targeting Mitochondria” (J Nat Prod, 2016), this text covers IC50, Activity and Ki for 1 compound.

Test [1] has as its system T84. Description: Antiproliferative activity against human T84 cells assessed as cellular DNA content after 96 hrs by CyQUANT NF fluorescence assay. The following applies: T84, 96 h. The format is functional, cell-based. In a few lines: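 Cells seeded at 750 (HT-29), 250 (PC-3) or 900 (T84, MCF7) cells/well, treated next day with concentration series for 72 h (HT-29, PC-3) or 96 h (T84, MCF7). Relative cell number from cellular DNA content by fluorescent DNA-binding dye. Variable-slope fit; efficiency = maximal inhibition (100% − Bottom) vs untreated; IC50 relative to the compound's own maximal efficiency.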

In test [2] the test system is HT-29. In words: Antiproliferative activity against human HT-29 cells assessed as cellular DNA content at 20 uM after 48 hrs by CyQUANT NF fluorescence assay in presence of 3H-1,2-dithiole-3-thione. The format is functional, cell-based. In a few lines: (§1)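 HT-29 given concentration series of test compound with or without antioxidant (NAC 1 mM, GSH 2.5 mM, D3T 25 μM, α-tocopherol 50 μM, ascorbic acid 500 μM) for 48 h. Relative cell number from DNA-binding fluorescent dye; means ± SD, n = 4.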

The subject of test [3] is HT-29. Description: Antiproliferative activity against human HT-29 cells assessed as cellular DNA content at 20 uM after 48 hrs by CyQUANT NF fluorescence assay in presence of alpha-tocopherol. The format is functional, cell-based. The procedure, abridged: as §1
Test [4] deals with HT-29. In words: Induction of apoptosis in human HT-29 cells assessed as mitochondrial membrane depolarization at 30 uM by JC-1 dye-based fluorescence assay in presence of cyclosporinA. The format is functional, cell-based.
Test [5] relates to HT-29. Description: Induction of apoptosis in human HT-29 cells assessed as phosphatidylserine externalization at 20 uM after 48 hrs by annexin V-FLUOS/propidium iodide staining-based flow cytometry (reference value: 8%). The format is functional.
Test [6] concerns HT-29. Description: Downregulation of cyclin E2 expression in human HT-29 cells at 10 uM after 48 hrs by immunoblotting method. The format is functional, cell-based. In a few lines: (§2)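 HT-29 exposed to 10 μM for 48 h; whole-cell lysates immunoblotted for the indicated proteins (total and cleaved PARP for the apoptosis line).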
(Immunoblotting shows a protein as a band on a membrane.)

Test [7] concerns HT-29. In words: Downregulation of cyclin D3 expression in human HT-29 cells at 10 uM after 48 hrs by immunoblotting method. The format is functional, cell-based. The procedure, abridged: as §2
For test [8], the system named is HT-29. In words: Downregulation of CDK6 expression in human HT-29 cells at 10 uM after 48 hrs by immunoblotting method. The format is functional, cell-based. In a few lines: as §2
The test system of test [9] is HT-29. In words: Induction of apoptosis in human HT-29 cells assessed as mitochondrial membrane depolarization after 5 mins by JC-1 dye-based fluorescence assay. The format is functional, cell-based. The following applies: HT-29, 5 min. The procedure, abridged:
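HT-29 (40 000 cells/well) treated with concentration series for 5 min at 37 °C, then JC-1 added for a further 10 min and washed. Red (560/590 nm) to green (485/520 nm) fluorescence ratio taken as ΔΨm; variable-slope fit for IC50; means ± SD, n = 4.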

The subject of test [10] is HT-29. Description: Induction of ROS generation in human HT-29 cells at 30 uM by CM-H2DCFDA staining-based fluorescence assay in presence of glutathione. The format is functional, cell-based. The procedure, abridged:
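HT-29 (15 000 cells/well) loaded with 50 μM CM-H2DCFDA in PBS for 30 min at 37 °C, washed, then 60 min in phenol red-free DMEM/F-12. 30 μM compound added alone or with NAC 1 mM, GSH 2.5 mM, D3T 25 μM, α-tocopherol 50 μM or ascorbic acid 500 μM. Fluorescence 485/530 nm read kinetically at 37 °C for 22 h; area under curve; means ± SEM, n = 7.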

Test [11] has as its system HT-29. Description: Upregulation of p21/Cip1 expression in human HT-29 cells at 10 uM after 48 hrs by immunoblotting method. The format is functional, cell-based. In a few lines:
(§3)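 HT-29 cells exposed 48 h to 10 μM compound. Whole-cell protein lysates probed for cell-cycle modulators by immunoblotting.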

Test [12] has as its target T1, Peroxisome proliferator-activated receptor alpha (Homo sapiens, UniProt Q07869).
T1 sequence (Q07869 whole entry): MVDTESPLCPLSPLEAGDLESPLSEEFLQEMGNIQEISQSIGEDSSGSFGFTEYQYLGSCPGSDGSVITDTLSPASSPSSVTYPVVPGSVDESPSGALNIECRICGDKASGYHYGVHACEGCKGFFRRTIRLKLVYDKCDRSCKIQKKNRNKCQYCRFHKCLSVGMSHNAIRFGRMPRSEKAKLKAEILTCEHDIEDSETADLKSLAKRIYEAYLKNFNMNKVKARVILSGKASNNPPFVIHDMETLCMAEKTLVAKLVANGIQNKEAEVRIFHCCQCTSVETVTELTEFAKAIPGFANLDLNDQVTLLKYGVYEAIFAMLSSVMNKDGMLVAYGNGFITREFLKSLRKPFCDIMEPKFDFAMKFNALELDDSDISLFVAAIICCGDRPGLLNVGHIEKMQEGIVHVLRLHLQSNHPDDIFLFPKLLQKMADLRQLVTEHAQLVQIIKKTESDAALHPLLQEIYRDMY
In words: Competitive binding affinity to PPARalpha (unknown origin) by TR-FRET assay.

Test [13] concerns HT-29. In words: Antiproliferative activity against human HT-29 cells assessed as cellular DNA content at 20 uM after 48 hrs by CyQUANT NF fluorescence assay in presence of PPAR siRNA. The format is functional, cell-based. In a few lines: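 HT-29 reverse-transfected with equimolar siRNA pool against PPARα, β/δ, γ (10 nM each) or 30 nM nonspecific siRNA, seeded 850 cells/well. After 48 h, 20 μM compound added for a further 48 h. Relative cell number from DNA content; means ± SD, n = 8.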

Test [14] deals with HT-29. In words: Induction of cell cycle arrest in human HT-29 cells assessed as accumulation at G2/M phase at 10 uM by flow cytometry (reference value: 21%). The format is functional. Background: In flow cytometry, cells or beads pass a laser one at a time.
Test [15] has as its target T2, Peroxisome proliferator-activated receptor delta (Homo sapiens, UniProt Q03181).
T2 sequence (Q03181 whole entry): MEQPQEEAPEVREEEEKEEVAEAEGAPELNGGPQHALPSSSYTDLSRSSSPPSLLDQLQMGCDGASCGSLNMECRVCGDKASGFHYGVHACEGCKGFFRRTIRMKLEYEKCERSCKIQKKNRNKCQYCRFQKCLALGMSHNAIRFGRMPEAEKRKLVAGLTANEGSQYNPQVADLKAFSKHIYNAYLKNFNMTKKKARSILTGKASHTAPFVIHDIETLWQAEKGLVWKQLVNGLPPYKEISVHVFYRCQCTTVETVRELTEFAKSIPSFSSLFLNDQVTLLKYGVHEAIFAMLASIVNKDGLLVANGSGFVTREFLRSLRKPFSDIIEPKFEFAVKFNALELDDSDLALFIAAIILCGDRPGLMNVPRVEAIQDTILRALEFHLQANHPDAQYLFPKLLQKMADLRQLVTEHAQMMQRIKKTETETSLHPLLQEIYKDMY
In words: Competitive binding affinity to PPARbeta/delta (unknown origin) by TR-FRET assay. For orientation: Time-resolved FRET reads energy transfer from a long-lived donor to a nearby acceptor.

The test system of test [16] is HT-29. In words: Induction of apoptosis in human HT-29 cells at 30 uM after 24 hrs by annexin V-FLUOS/propidium iodide staining-based flow cytometry in presence of 3H-1,2-dithiole-3-thione. The format is functional, cell-based. The procedure, abridged:
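HT-29 treated 24 h with 30 μM with or without antioxidant (NAC 1 mM, D3T 25 μM). Apoptosis by annexin V/propidium iodide flow cytometry; means ± SEM, n = 3.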

The test system of test [17] is HT-29. In words: Upregulation of p27/Kip1 expression in human HT-29 cells at 10 uM after 48 hrs by immunoblotting method. The format is functional, cell-based. In a few lines: as §3

Molecules are shown by their SMILES. pIC50, pKi: −log10 of the molar value. Activity calls are given as the source filed them. The rule behind the calls is not given here.

As a reminder, the pIC50 is the IC50 on a negative log10 scale, so that one unit is a factor of ten. In general, pKi refers to −log10 of the Ki, conventionally taken in molar units. A low value points to a high Ki. For `COc1c(CC=C(C)C)c(O)c(C(=O)O)c(CCc2ccccc2)c1CC=C(C)C`, the pIC50 in test [1] was 4.96; in [9], 6.22. The result in test [2], in test [3], in test [4], in test [6], in test [7] and in [8] was Active. For the same compound, the result in test [11], in test [13], in [16] and in test [17] was Active. Moreover, the Activity is 44% in [5] and 7% in test [14]. In test [10], the outcome was inactive. The negative-log Ki (pKi) is 5.04 in test [12] and 5.28 in test [15].
